Laboratory results from ChEMBL document CHEMBL1152575, “Synthesis and GABA(A) receptor activity of 2,19-sulfamoyl analogues of allopregnanolone” (Bioorg Med Chem, 2009).

How the values were obtained:
Format in all cases: tissue-based
Rattus norvegicus [1] = organism: Rattus norvegicus; assay: Stimulation [3H]flunitrazepam binding to benzodiazepine binding site of GABA-A receptor in Sprague-Dawley rat cerebellum by liquid scintillation spectrophotometry
How it was run: (§1)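 Male rat (200–250 g) cerebellar P2 membranes, washed and resuspended in 50 mM Tris–HCl pH 7.1 (~1 mg/mL protein). Incubated with 1 nM [3H]flunitrazepam and steroids at 10–800 nM for 90 min at 4 °C. Steroids were in DMSO, diluted 1:1000 in buffer just before use. 1 µM diazepam defined non-specific binding. Filtered, then scintillation counting. Mean of four experiments in duplicate.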

Rattus norvegicus [2] = organism: Rattus norvegicus; assay: Stimulation [3H]flunitrazepam binding to benzodiazepine binding site of GABA-A receptor in Sprague-Dawley rat cerebellum at 25 nM by liquid scintillation spectrophotometry; how it was run: as §1
Rattus norvegicus [3] = organism: Rattus norvegicus; assay: Stimulation [3H]muscimol binding to GABA binding site of GABA-A receptor in Sprague-Dawley rat cerebellum at 1000 nM by liquid scintillation spectrophotometry
How it was run: (§2)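 Rat cerebellar P2 membranes (male, 200–250 g) in 50 mM Tris–acetate pH 7.4, about 1 mg/mL protein. Incubated with 10 nM [3H]muscimol and steroids at 20–1000 nM for 60 min at 4 °C. Steroid DMSO stocks were diluted 1:1000 in buffer. 10 µM GABA defined non-specific binding. Vacuum filtration over glass-fibre filters, scintillation counting. Four experiments in duplicate, averaged.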

Rattus norvegicus [4] = organism: Rattus norvegicus; assay: Stimulation [3H]muscimol binding to GABA binding site of GABA-A receptor in Sprague-Dawley rat cerebellum at 20 nM by liquid scintillation spectrophotometry; how it was run: as §2
Rattus norvegicus [5] = organism: Rattus norvegicus; assay: Stimulation [3H]muscimol binding to GABA binding site of GABA-A receptor in Sprague-Dawley rat cerebellum at 400 nM by liquid scintillation spectrophotometry; how it was run: as §2
Rattus norvegicus [6] = organism: Rattus norvegicus; assay: Stimulation [3H]flunitrazepam binding to benzodiazepine binding site of GABA-A receptor in Sprague-Dawley rat cerebellum at 800 nM by liquid scintillation spectrophotometry; how it was run: as §1
Rattus norvegicus [7] = organism: Rattus norvegicus; assay: Stimulation [3H]flunitrazepam binding to benzodiazepine binding site of GABA-A receptor in Sprague-Dawley rat cerebellum at 50 nM by liquid scintillation spectrophotometry; how it was run: as §1
Rattus norvegicus [8] = organism: Rattus norvegicus; assay: Stimulation [3H]flunitrazepam binding to benzodiazepine binding site of GABA-A receptor in Sprague-Dawley rat cerebellum at 500 nM by liquid scintillation spectrophotometry; how it was run: as §1
Rattus norvegicus [9] = organism: Rattus norvegicus; assay: Stimulation [3H]muscimol binding to GABA binding site of GABA-A receptor in Sprague-Dawley rat cerebellum at 800 nM by liquid scintillation spectrophotometry; how it was run: as §2
Rattus norvegicus [10] = organism: Rattus norvegicus; assay: Stimulation [3H]flunitrazepam binding to benzodiazepine binding site of GABA-A receptor in Sprague-Dawley rat cerebellum at 10 nM by liquid scintillation spectrophotometry; how it was run: as §1
Rattus norvegicus [11] = organism: Rattus norvegicus; assay: Stimulation [3H]muscimol binding to GABA binding site of GABA-A receptor in Sprague-Dawley rat cerebellum at 50 nM by liquid scintillation spectrophotometry; how it was run: as §2
Rattus norvegicus [12] = organism: Rattus norvegicus; assay: Stimulation [3H]flunitrazepam binding to benzodiazepine binding site of GABA-A receptor in Sprague-Dawley rat cerebellum at 100 nM by liquid scintillation spectrophotometry; how it was run: as §1
Rattus norvegicus [13] = organism: Rattus norvegicus; assay: Stimulation [3H]flunitrazepam binding to benzodiazepine binding site of GABA-A receptor in Sprague-Dawley rat cerebellum at 250 nM by liquid scintillation spectrophotometry; how it was run: as §1
Rattus norvegicus [14] = organism: Rattus norvegicus; assay: Stimulation [3H]muscimol binding to GABA binding site of GABA-A receptor in Sprague-Dawley rat cerebellum at 200 nM by liquid scintillation spectrophotometry; how it was run: as §2
Rattus norvegicus [15] = organism: Rattus norvegicus; assay: Stimulation [3H]muscimol binding to GABA binding site of GABA-A receptor in Sprague-Dawley rat cerebellum by liquid scintillation spectrophotometry; how it was run: as §2
Rattus norvegicus [16] = organism: Rattus norvegicus; assay: Stimulation [3H]muscimol binding to GABA binding site of GABA-A receptor in Sprague-Dawley rat cerebellum at 100 nM by liquid scintillation spectrophotometry; how it was run: as §2

| SMILES | EC50 (Rattus norvegicus [1]) [µM] | Activity (Rattus norvegicus [2]) [%] | Activity (Rattus norvegicus [3]) [%] | Activity (Rattus norvegicus [4]) [%] | Activity (Rattus norvegicus [5]) [%] | Activity (Rattus norvegicus [6]) [%] | Activity (Rattus norvegicus [7]) [%] | Activity (Rattus norvegicus [8]) [%] | Activity (Rattus norvegicus [9]) [%] | Activity (Rattus norvegicus [10]) [%] | Activity (Rattus norvegicus [11]) [%] | Activity (Rattus norvegicus [12]) [%] | Activity (Rattus norvegicus [13]) [%] | Activity (Rattus norvegicus [14]) [%] | EC50 (Rattus norvegicus [15]) [µM] | Activity (Rattus norvegicus [16]) [%] |
| --- | --- | --- | --- | --- | --- | --- | --- | --- | --- | --- | --- | --- | --- | --- | --- | --- |
| CC(=O)[C@H]1CC[C@H]2[C@@H]3CC[C@H]4C[C@H](O)[C@@H]5C[C@]4(COS(=O)(=O)N5)[C@H]3CC[C@]12C | 0.063 | 113 | 176 | 100 | 118 | 170 | 122 | 126 | 170 | 104 | 105 | 122 | 126 | 106 | 0.542 | 108 |
| CC(=O)[C@H]1CC[C@H]2[C@@H]3CC[C@H]4C[C@H](O)CC[C@]4(C)[C@H]3CC[C@]12C | 0.265 | 93 | 173 | 95 | 116 | 140 | 92 | 132 | 165 | 93 | 100 | 97 | 122 | 106 | 0.658 | 108 |
| CC(=O)[C@H]1CC[C@H]2[C@@H]3CC[C@H]4C[C@H](O)[C@@H]5C[C@]4(COS(=O)(=O)N5Cc4ccccc4)[C@H]3CC[C@]12C | 0.081 | 113 | 141 | 119 | 124 | 134 | 118 | 125 | 124 | 108 | 121 | 117 | 122 | 117 | 1.89 | 121 |
| CC(=O)[C@H]1CC[C@H]2[C@@H]3CC[C@H]4C[C@H](F)[C@@H]5C[C@]4(COS(=O)(=O)N5)[C@H]3CC[C@]12C | – | – | – | – | – | 98 | – | – | 96 | – | – | – | – | – | – | – |
